Experimental data pooled from the literature.
Each line is one published result; the experiments were not run side by side.
Observed: cell growth or viability

COc1cccc2c1C(=O)c1c(O)c3c(c(O)c1C2=O)C[C@@](O)(C(=O)CO)C[C@@H]3O[C@H]1C[C@H](N)[C@H](O)[C@H](C)O1 — IC50 (human Skin fibroblast; MTT; 24 h): > 100 µM
COC(=O)c1cc(C(C)=NNc2nc(-c3ccc(C)cc3)cs2)ccc1O — IC50 (human Skin fibroblast; MTT; 96 h): 10.2 µM
C[C@H](Nc1ccc2c(c1)OCCn1cc(N3C(=O)OC[C@H]3C(F)F)nc1-2)C(N)=O — EC50 (NCI-H1563; ATP luminescence; 5 days): 0.149 µM
CO[C@H]1[C@H](O[C@H]([C@H]2O[C@@H](n3ccc(=O)[nH]c3=O)[C@H](O)[C@@H]2O)[C@H](NCCCNC(=O)[C@@H](NC(=O)[C@@H](NC(=O)N[C@H](C(=O)O)C(C)C)[C@@H]2CCN=C(N)N2)[C@@H](O)C(C)C)C(=O)O)O[C@H](CN)[C@H]1O — IC50 (BT-474; WST-1): > 35 µM
NC(=O)C1CN(C(=O)CCl)c2ccccc2O1 (stereo not shown) — IC50 (BT-474; fluorescence; 5 days): 17.5 µM
CC(C)(C)c1cnc(CSc2cnc(NC(=O)C3CCN(C(=O)CCCCCCCN4Cc5cc6c(cc5C4)C(=O)N(C4CCC(=O)NC4=O)C6=O)CC3)s2)o1 (stereo not shown) — IC50 (MES-SA; MTT): 0.0853 µM
CCc1oc2cc(S(=O)(=O)Nc3ccc(S(=O)(=O)Nc4nccs4)cc3)ccc2c1C(=O)c1cc(Br)c(O)c(Br)c1 — IC50 (human Skin fibroblast; MTT; 96 h): 146 µM
Cc1cc2c(C(=O)O)cccc2n1-c1nc2c(c(NCc3ccccc3)n1)CCCN2 — IC50 (MOLM16; 72 h): 0.7 µM
C[C@H]1[C@H](C)CC[C@]2(C(=O)O)CC[C@]3(C)C(=CC[C@@H]4[C@@]5(C)CC[C@H](O)C(C)(C)[C@@H]5CC[C@]43C)[C@H]12 — IC50 (human Skin fibroblast; MTT; 24 h): 32.3 µM
CONC(=O)c1cccc2c1cc(C)n2-c1nc2c(c(NCc3ccccc3)n1)CCCN2 — IC50 (MOLM16; 72 h): 0.4 µM
Cc1nc(NC(=O)N2CCC[C@H]2C(N)=O)sc1-c1ccnc(C(C)(C)C(F)(F)F)c1 — EC50 (NCI-H1563; ATP luminescence; 5 days): 7.42 µM
CO[C@H]1[C@H](O[C@H]([C@H]2O[C@@H](n3ccc(=O)[nH]c3=O)[C@H](O)[C@@H]2O)[C@H](NCCCNC(=O)[C@@H](NC(=O)[C@@H](NC(=O)N[C@H](C(=O)O)C(C)C)[C@@H]2CCN=C(N)N2)[C@@H](OC(=O)CCCCCCCCCCCCN(O)C(=N)N)C(C)C)C(=O)O)O[C@H](CN)[C@H]1O — IC50 (BT-474; WST-1): 0.85 µM
COc1cc([C@@H]2c3cc4c(cc3[C@@H](O[C@@H]3O[C@@H]5CO[C@@H](C)O[C@H]5[C@H](O)[C@H]3O)[C@H]3COC(=O)[C@H]23)OCO4)cc(OC)c1O — IC50 (SK-HEP1; SRB; 72 h): 2.7 µM
